{"source": "paper PMC8513424", "about": "(Laryngoscope Investigative Otolaryngology, 2021)", "format_in_all_cases": "in vivo, human", "key": {"[1]": {"assay": "Pilot 2 intra‐tumoral AR‐42 concentration by LC‐MS/MS", "summary_of_the_method": "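The oral test compound was given at 40 mg three times weekly for 3 weeks before resection. Each VS was divided into peripheral capsule and center, and samples were frozen quickly. Drug was measured by LC-MS/MS against a standard curve of known concentrations, as the mean of three runs. Tumor:plasma ratio = capsule or center concentration ÷ pre-anesthesia plasma concentration.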"}, "[2]": {"assay": "Pilot 2 plasma AR‐42 concentration by LC‐MS/MS", "settings": "40 mg; for Concentration in plasma, Before surgery: mean of three trials", "summary_of_the_method": "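Dosing was 40 mg orally three times weekly for 3 weeks before surgery. Venous blood was drawn at induction of anesthesia and again at tumor removal (about 3-4 h after surgery start). Plasma was separated by cold centrifugation and kept frozen. Drug was quantified by LC-MS/MS against a standard curve, as the mean of three runs. Pre-operative and removal-time levels were compared by paired t-test (P ≤ .05).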"}, "[3]": {"system": "patients with sporadic VS or meningioma", "assay": "Pilot 2 safety and tolerability", "summary_of_the_method": "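Phase 0 pre-surgical study: 40 mg of the test compound orally three times weekly for 3 weeks before planned VS/meningioma resection. Adults >18 y had ECOG 0-1, normal organ and marrow function, and could swallow capsules. Excluded were pregnancy, malabsorption, chronic corticosteroids, prolonged QT, active infection, and concurrent antineoplastic therapy or radiotherapy.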"}, "[4]": {"settings": "Patient # 2.7 (meningioma), 40 mg"}}, "data": [{"smiles": "CC(C)[C@H](C(=O)Nc1ccc(C(=O)NO)cc1)c1ccccc1", "note": "[AR‐42]", "values": [{"measurement": "Concentration in meningioma capsule", "setting": "[1]; 40 mg", "value": 5300, "unit": "nM"}, {"measurement": "Concentration in meningioma tumor center", "setting": "[1]; 40 mg", "value": 1800, "unit": "nM"}, {"measurement": "Concentrations of AR‐42 in VS", "setting": "[1]; 40 mg", "value": "230 to 620", "unit": "nM"}, {"measurement": "Concentration in tumors, Capsule", "setting": "[1]; Patient # 2.1 (VS), 40 mg", "value": 624.2, "unit": "nM"}, {"measurement": "Concentration in tumors, Center", "setting": "[1]; Patient # 2.1 (VS), 40 mg", "value": 577.0, "unit": "nM"}, {"measurement": "Concentration in tumors, Capsule", "setting": "[1]; Patient # 2.2 (VS), 40 mg", "value": 429.4, "unit": "nM"}, {"measurement": "Concentration in tumors, Center", "setting": "[1]; Patient # 2.2 (VS), 40 mg", "value": 586.6, "unit": "nM"}, {"measurement": "Concentration in tumors, Capsule", "setting": "[1]; Patient # 2.4 (VS), 40 mg", "value": 230.6, "unit": "nM"}, {"measurement": "Concentration in tumors, Center", "setting": "[1]; Patient # 2.4 (VS), 40 mg", "value": 289.0, "unit": "nM"}, {"measurement": "Concentration in tumors, Capsule", "setting": "[1]; Patient # 2.6 (VS), 40 mg", "value": 16.2, "unit": "nM"}, {"measurement": "Concentration in tumors, Center", "setting": "[1]; Patient # 2.6 (VS), 40 mg", "value": 7.1, "unit": "nM"}, {"measurement": "Concentration in tumors, Capsule", "setting": "[1]; [4]", "value": 5296.6, "unit": "nM"}, {"measurement": "Concentration in tumors, Center", "setting": "[1]; [4]", "value": 1766.2, "unit": "nM"}, {"measurement": "Meningioma (subject 2.7) AR‐42 level higher than the VS", "setting": "[1]; WHO grade I meningioma", "value": 10, "unit": "fold"}, {"measurement": "AR‐42 concentrations in tumors compared with plasma", "setting": "[1]; all tumors, Pilot 2, 40 mg", "value": "higher"}, {"measurement": "Concentration in plasma, At tumor removal", "setting": "[2]; Patient # 2.1 (VS)", "value": 303.7, "unit": "nM"}, {"measurement": "Concentration in plasma, Before surgery", "setting": "[2]; Patient # 2.1 (VS)", "value": 362.3, "unit": "nM"}, {"measurement": "Concentration in plasma, At tumor removal", "setting": "[2]; Patient # 2.2 (VS)", "value": 121.1, "unit": "nM"}, {"measurement": "Concentration in plasma, Before surgery", "setting": "[2]; Patient # 2.2 (VS)", "value": 224.2, "unit": "nM"}, {"measurement": "Concentration in plasma, At tumor removal", "setting": "[2]; Patient # 2.4 (VS)", "value": 36.8, "unit": "nM"}, {"measurement": "Concentration in plasma, Before surgery", "setting": "[2]; Patient # 2.4 (VS)", "value": 61.8, "unit": "nM"}, {"measurement": "Concentration in plasma, At tumor removal", "setting": "[2]; Patient # 2.6 (VS)", "value": 3.4, "unit": "nM"}, {"measurement": "Concentration in plasma, Before surgery", "setting": "[2]; Patient # 2.6 (VS)", "value": 3.5, "unit": "nM"}, {"measurement": "Concentration in plasma, At tumor removal", "setting": "[2]; Patient # 2.7 (meningioma)", "value": 72.9, "unit": "nM"}, {"measurement": "Concentration in plasma, Before surgery", "setting": "[2]; Patient # 2.7 (meningioma)", "value": 99.1, "unit": "nM"}, {"measurement": "Plasma concentration of AR‐42", "setting": "[2]; first three patients with VS, before and at tumor removal", "value": "62 to 360", "unit": "nM"}, {"measurement": "Plasma level after anesthesia", "setting": "[2]; patient with meningioma", "value": 73, "unit": "nM"}, {"measurement": "Plasma level before anesthesia", "setting": "[2]; patient with meningioma", "value": 99, "unit": "nM"}, {"measurement": "Arrhythmias or QT changes", "setting": "[3]; Pilot 2, 40 mg", "value": "no arrhythmias or QT changes"}, {"measurement": "Grade 3 or 4 toxicities", "setting": "[3]; Pilot 2, 3 weeks at 40 mg", "value": "no grade 3 or 4 toxicities"}]}]}
